Experimental findings from ChEMBL document CHEMBL1629492 (Eur J Med Chem, 2010) are described below.

The target in assay [1] is T1, Alpha-1B adrenergic receptor (Homo sapiens, UniProt P35368).
T1 sequence (P35368 whole entry): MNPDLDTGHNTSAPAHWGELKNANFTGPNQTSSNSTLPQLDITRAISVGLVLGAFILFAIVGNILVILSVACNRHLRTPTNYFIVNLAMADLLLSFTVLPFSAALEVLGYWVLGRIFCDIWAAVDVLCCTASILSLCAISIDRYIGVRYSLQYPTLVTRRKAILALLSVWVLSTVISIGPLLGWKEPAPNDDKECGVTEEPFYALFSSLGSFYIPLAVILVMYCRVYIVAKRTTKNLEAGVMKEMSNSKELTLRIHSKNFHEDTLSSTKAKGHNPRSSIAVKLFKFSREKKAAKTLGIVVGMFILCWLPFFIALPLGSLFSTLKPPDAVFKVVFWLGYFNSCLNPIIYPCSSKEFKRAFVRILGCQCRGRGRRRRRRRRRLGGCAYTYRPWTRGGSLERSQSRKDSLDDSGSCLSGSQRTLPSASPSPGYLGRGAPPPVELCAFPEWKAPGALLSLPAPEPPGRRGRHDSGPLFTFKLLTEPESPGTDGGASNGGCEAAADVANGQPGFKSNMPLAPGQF
Nature of the assay: Displacement of [3H]prazosin from human Alpha-1B adrenoceptor expressed in CHO cells. The format is cell-based. The method in brief: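 Membranes ([…], as printed) from CHO cells stably expressing the cloned human α1b subtype were incubated with 0.1–0.4 nM [³H]prazosin and competitor (1 pM up to the top concentration) in 50 mM Tris-HCl, pH 7.4, for 30 min at 25 °C. Non-specific binding was defined with phentolamine, and incubations ended by filtration. Ki was derived from IC50 by Cheng–Prusoff. Reported as pKi from 2–3 triplicate experiments.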
In general terms: Displacement assays read how much labelled ligand stays bound in the presence of the test substance.

In assay [2] the target is T2, Alpha-1D adrenergic receptor (Homo sapiens, UniProt P25100).
T2 sequence (P25100 whole entry): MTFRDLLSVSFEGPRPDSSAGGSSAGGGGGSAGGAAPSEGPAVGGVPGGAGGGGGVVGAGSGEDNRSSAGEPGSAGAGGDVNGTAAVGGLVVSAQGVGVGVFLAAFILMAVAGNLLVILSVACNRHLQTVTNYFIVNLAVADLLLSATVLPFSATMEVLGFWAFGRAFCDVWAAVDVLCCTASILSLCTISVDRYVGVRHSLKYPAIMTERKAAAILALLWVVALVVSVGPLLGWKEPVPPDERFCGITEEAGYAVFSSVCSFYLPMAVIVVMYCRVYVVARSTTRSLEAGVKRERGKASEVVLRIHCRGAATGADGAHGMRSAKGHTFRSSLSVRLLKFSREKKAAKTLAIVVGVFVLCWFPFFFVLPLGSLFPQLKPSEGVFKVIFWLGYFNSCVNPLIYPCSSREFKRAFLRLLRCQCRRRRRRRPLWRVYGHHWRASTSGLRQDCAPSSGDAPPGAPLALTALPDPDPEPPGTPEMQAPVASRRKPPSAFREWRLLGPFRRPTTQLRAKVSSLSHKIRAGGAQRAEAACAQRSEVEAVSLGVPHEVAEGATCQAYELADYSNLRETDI
The assay can be described thus: Displacement of [3H]prazosin from human Alpha-1D adrenoceptor expressed in CHO cells. It counts as cell-based. The method in brief:
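Membranes ([…], as printed) from CHO cells stably expressing the cloned human α1d subtype were incubated with 0.1–0.4 nM [³H]prazosin and competing drug (1 pM upward) in 50 mM Tris-HCl, pH 7.4, for 30 min at 25 °C. Phentolamine defined non-specific binding. IC50 was converted to Ki by Cheng–Prusoff. Reported as pKi from 2–3 triplicate experiments.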

Assay [3] addresses T3, Alpha-1A adrenergic receptor (Rattus norvegicus) (UniProt P43140).
T3 sequence (whole entry): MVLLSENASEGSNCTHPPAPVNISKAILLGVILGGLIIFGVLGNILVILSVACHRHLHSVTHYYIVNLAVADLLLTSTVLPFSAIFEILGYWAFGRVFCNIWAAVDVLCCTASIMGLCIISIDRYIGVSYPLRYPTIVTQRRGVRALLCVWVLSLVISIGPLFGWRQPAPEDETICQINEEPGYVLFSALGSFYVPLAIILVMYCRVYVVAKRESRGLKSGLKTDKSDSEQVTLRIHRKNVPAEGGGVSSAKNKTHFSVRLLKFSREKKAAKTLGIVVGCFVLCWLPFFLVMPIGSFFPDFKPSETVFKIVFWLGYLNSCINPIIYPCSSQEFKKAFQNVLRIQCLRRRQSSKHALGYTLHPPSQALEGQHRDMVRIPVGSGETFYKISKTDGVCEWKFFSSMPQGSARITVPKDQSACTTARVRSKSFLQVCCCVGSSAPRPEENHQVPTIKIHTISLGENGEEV
The assay can be described thus: Antagonist activity at alpha1A adrenoceptor in Wistar rat vas deferens assessed as noradrenaline induced contractions after 30 mins. It counts as functional, tissue-based. The method in brief: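 Prostatic portions (2 cm) of vas deferens from male Wistar rats (275–300 g) were held under 0.35 g tension in Tyrode solution at 37 °C with cocaine present. Tissues were equilibrated 45 min, primed twice with noradrenaline, then given a cumulative isotonic noradrenaline curve.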

For assay [4], the target named is T4, Alpha-1B adrenergic receptor (Rattus norvegicus) (UniProt P15823).
T4 sequence (whole entry): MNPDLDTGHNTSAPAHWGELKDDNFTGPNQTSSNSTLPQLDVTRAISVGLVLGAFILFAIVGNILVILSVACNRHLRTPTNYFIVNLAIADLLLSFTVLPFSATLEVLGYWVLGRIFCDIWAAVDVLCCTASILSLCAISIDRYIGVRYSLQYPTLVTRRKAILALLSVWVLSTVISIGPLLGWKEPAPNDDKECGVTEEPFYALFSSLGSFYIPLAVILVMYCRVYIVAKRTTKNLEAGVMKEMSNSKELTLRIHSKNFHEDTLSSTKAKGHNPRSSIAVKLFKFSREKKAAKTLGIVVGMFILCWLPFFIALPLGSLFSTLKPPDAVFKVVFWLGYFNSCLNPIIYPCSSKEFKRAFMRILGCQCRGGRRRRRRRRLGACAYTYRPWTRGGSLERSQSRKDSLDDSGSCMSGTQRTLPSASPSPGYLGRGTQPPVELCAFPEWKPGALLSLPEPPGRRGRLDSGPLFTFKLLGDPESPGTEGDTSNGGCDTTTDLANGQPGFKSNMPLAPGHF
Nature of the assay: Antagonist activity at Alpha-1B adrenoceptor in Wistar rat spleen assessed as phenylephrine induced contractions after 30 mins. It counts as functional, tissue-based. The method in brief: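 Spleen strips from male Wistar rats (275–300 g) were set up in a 20 mL bath of physiological salt solution (pH 7.4, 37 °C, 95% O2/5% CO2) under 1 g tension and equilibrated 2 h. Two cumulative phenylephrine curves were run, each followed by 30 min washing, then 30 min incubation with vehicle or antagonist before a third curve. Values are Schild pA2, or pKB where slopes were nonparallel; 4–6 experiments.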

Assay [5] addresses T5, Alpha-1D adrenergic receptor (Rattus norvegicus) (UniProt P23944).
T5 sequence (whole entry): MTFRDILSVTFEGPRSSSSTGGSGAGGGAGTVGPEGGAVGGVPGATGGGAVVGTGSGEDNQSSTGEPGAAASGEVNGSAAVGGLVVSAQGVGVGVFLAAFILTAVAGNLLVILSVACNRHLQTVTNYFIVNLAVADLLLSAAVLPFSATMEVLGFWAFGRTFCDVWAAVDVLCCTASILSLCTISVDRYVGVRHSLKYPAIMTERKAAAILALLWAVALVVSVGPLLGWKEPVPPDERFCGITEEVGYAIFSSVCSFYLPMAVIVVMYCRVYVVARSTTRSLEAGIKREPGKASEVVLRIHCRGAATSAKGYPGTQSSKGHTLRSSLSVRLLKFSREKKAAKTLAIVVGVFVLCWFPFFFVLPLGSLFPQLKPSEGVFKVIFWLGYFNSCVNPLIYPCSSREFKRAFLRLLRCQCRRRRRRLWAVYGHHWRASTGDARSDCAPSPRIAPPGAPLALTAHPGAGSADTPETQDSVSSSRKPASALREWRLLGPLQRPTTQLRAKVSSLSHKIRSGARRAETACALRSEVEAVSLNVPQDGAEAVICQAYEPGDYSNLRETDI
Particulars: Wistar, Thoracic aorta.

For orientation: Ki means a dissociation constant, usually derived from enzyme kinetics or from competition with a known ligand. Read a low Ki as higher affinity. By pKb is commonly meant the Kb on a negative log10 scale, so that one unit is a factor of ten. For the compound `CCOc1ccccc1OCCN[C@H](C)Cc1ccc(OC)c(S(N)(=O)=O)c1` [TAMSULOSIN], the figures for the Ki in assay [1] and in assay [2] were 0.631 nM and 0.1 nM, respectively. For the same compound, the pKb is 9.46 in assay [3], 9.3 in assay [4] and 10 in assay [5].
